Test results published in article PMC5753398 (Journal of the American Chemical Society, 2017).
One block for each compound: values may come before it.

Legend:
[1] = test system: Shh-mediated Hedgehog signaling (Gli-controlled Firefly luciferase) in NIH3T3 cells; experiment: Gli-reporter dual luciferase assay in Shh-N-stimulated NIH3T3 cells; type: cell-based, mouse
[2] = test system: GST-Shh, GST-Ihh, or GST-Dhh; experiment: Competition assay for Hh analog selectivity; type: binding, human; conditions: 10 μM robotnikinin + 400 nM FLAG-HL2-m5
Summary of the method: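 Competition format: PBS containing 10 μM competitor plus 400 nM FLAG-tagged macrocyclic peptide (recombinant, E. coli) added to wells coated with GST-Shh, GST-Ihh or GST-Dhh (E. coli BL21(DE3)-expressed, Ni-NTA purified). Wells then developed by HRP anti-FLAG antibody, o-phenylenediamine/urea peroxide substrate (pH 5.0) and A450. Relative affinity = (1 − % inhibition)GST-Hh/(1 − % inhibition)GST-Shh. Triplicate, mean and SD.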

[3] = test system: Shh / Hedgehog pathway activation; conditions: read-out: IC50, Shh inhibitory activity in vitro and in cells; similar cell-based assay; cited from earlier work
Shh/Patched interaction = conditions: read-out: IC50 for inhibition of the Shh/Patched interaction in vitro; ref 25a; cited from earlier work

Compound: CC1=C2C[C@H]3[C@@H](CC=C4C[C@@H](O)CC[C@@]43C)[C@@H]2CC[C@]12O[C@@H]1C[C@H](C)CN[C@H]1[C@H]2C [cyclopamine]
Inhibition of Shh-induced luminescence ([1]; 10 μM, assay validation): full inhibition

Compound: c1ccc2c(Oc3nc(Nc4ccc(N5CCOCC5)cc4)c4ncn(C5CCCCC5)c4n3)cccc2c1 [purmorphamine]
Effect on signaling pathway in HL2-m5-treated cells ([1]; 5 μM purmorphamine added to cells treated with 10 μM HL2-m5): restored activation

Affinity toward Ihh and Dhh relative to Shh [2]: significantly lower affinity
Compound: O=C(C[C@@H]1C/C=C/CCC(=O)O[C@H](c2ccccc2)CNC1=O)NCc1ccc(Cl)cc1 [robotnikinin]
IC50 [3]: ~15 µM

Compound: Ac-TLDDMEEMDGLSD-NH2 [L2-pep]
Inhibitory activity in Gli-reporter assay ([1]; concentrations up to 30 μM, identical conditions): no inhibitory activity

Compound: HHIP370–390: linear HHIP L2-derived peptide from the literature (GDGMITLDDMEEMDGLSDFTG; UniProt Q96QV1 370-390, looked up, fragment)
IC50 (Shh/Patched interaction): 150 µM
